Test results from ChEMBL document CHEMBL3596154, “Discovery of biaryl carboxylamides as potent RORγ inverse agonists” (Bioorg Med Chem Lett, 2015).

How the values were obtained:
[1] = Clearance in human hepatocytes relative to hepatic blood flow; type: ADME, cell-based, Liver, Hepatocyte; conditions: read-out: CLH
[2] = biological target: T1, Nuclear receptor ROR-beta (Homo sapiens, UniProt Q92753); assay: Inverse agonist activity at Gal4 DNA binding domain-tagged human RORbeta expressed in HEK293T cells assessed as effect on receptor-mediated transcriptional activity by luciferase reporter gene assay; type: cell-based, HEK-293T
T1 sequence (Q92753 whole entry): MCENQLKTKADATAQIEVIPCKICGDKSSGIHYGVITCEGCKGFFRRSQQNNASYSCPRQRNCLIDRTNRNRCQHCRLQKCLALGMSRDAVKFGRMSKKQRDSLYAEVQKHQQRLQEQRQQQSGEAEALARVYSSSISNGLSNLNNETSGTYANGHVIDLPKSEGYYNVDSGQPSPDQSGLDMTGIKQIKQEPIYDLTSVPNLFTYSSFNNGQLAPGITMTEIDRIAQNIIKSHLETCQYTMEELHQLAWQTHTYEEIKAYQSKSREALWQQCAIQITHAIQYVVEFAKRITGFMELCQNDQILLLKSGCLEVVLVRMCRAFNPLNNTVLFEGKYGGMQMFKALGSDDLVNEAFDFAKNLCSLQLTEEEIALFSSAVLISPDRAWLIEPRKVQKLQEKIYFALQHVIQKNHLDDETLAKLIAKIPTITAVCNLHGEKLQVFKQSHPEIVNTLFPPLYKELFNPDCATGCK
Outline: (§1)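 Gal4 reporter assay in 293T cells with the same format as the RORγ Gal4 assay, using Gal4DBD:RORαLBD or Gal4DBD:RORβLBD constructs. Transfection, then compound treatment, then lysis and dual-flash luciferase luminescence. Activity measured in dose-response.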

[3] = Clearance in rat hepatocytes relative to hepatic blood flow; type: ADME, cell-based, Liver, Hepatocyte; conditions: read-out: CLH
[4] = biological target: T2, Nuclear receptor ROR-alpha (Homo sapiens, UniProt P35398); assay: Inverse agonist activity at Gal4 DNA binding domain-tagged human RORalpha expressed in HEK293T cells assessed as effect on receptor-mediated transcriptional activity by luciferase reporter gene assay; type: cell-based, HEK-293T; outline: as §1
T2 sequence (P35398 whole entry): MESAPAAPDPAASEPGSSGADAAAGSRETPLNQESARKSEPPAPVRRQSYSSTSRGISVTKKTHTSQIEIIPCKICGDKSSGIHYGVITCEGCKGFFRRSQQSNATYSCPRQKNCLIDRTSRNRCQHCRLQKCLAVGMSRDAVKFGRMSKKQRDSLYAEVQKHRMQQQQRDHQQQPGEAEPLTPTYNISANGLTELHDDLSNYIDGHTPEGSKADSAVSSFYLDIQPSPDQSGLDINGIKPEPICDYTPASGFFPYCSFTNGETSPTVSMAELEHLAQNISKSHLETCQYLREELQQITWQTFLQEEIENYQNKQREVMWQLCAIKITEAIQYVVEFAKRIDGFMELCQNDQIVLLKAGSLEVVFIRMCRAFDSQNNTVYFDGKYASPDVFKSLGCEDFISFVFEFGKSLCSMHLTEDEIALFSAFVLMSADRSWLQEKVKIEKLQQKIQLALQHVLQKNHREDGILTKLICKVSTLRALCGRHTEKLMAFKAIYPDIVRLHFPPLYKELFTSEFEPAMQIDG

[5] = Cmax in rat at 2 mg/kg, iv; type: ADME, organism-based; design: dose 2 mg/kg, route intravenous; conditions: in vivo
Outline: (§2)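 Rats dosed at 2.0 mg/kg intravenously in SPEW vehicle. Plasma exposure profiled for T1/2 and Cmax.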

[6] = AUC (infinity) in rat at 2 mg/kg, iv; type: ADME, organism-based; design: dose 2 mg/kg, time infinity, route intravenous; conditions: in vivo
Outline: (§3)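 Rat PK; iv dosing at 2.0 mg/Kg in SPEW vehicle, oral dosing at 10 mg/Kg in 0.1% CMC-0.2%Tween; AUCinf reported in ng*hr/mL.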

[7] = Half life in rat at 2 mg/kg, iv; type: ADME, organism-based; conditions: in vivo; outline: as §2
[8] = biological target: T3, Nuclear receptor subfamily 1 group I member 2 (Homo sapiens, UniProt O75469); assay: Antagonist activity at Gal4 DNA binding domain-tagged human PXR ligand binding domain expressed in HEK293 cells assessed as inhibition of receptor-mediated transcriptional activity by luciferase reporter gene assay; type: cell-based
T3 sequence (O75469 whole entry): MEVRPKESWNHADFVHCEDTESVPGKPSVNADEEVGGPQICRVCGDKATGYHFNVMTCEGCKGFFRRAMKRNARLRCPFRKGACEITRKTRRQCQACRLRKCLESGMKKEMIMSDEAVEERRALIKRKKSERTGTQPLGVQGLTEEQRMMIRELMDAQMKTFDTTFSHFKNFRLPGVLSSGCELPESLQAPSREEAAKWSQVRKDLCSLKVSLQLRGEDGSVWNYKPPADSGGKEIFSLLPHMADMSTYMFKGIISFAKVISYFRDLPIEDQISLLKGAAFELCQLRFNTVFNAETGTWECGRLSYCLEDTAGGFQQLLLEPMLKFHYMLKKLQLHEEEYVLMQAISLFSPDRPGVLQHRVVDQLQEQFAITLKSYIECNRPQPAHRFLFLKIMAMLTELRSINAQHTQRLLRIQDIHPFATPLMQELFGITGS
Outline: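 Screened by ChemPartner in HEK293 cells transiently co-transfected with a Gal4DBD-human NR LBD construct and a UAS-Luc reporter. Run in antagonist mode, read as % inhibition at a single concentration. Commercial reference compounds were run alongside in the same assay.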

[9] = AUC (infinity) in rat at 10 mg/kg, po; type: ADME, organism-based; design: dose 10 mg/kg, route oral, time infinity; conditions: in vivo; outline: as §3
[10] = Cmax in rat at 10 mg/kg, po; type: ADME, organism-based; design: dose 10 mg/kg, route oral; conditions: in vivo
[11] = Oral bioavailability in rat at 10 mg/kg; type: ADME, organism-based; conditions: in vivo
[12] = biological target: T3, Nuclear receptor subfamily 1 group I member 2; assay: Agonist activity at Gal4 DNA binding domain-tagged human PXR ligand binding domain expressed in HEK293 cells assessed as activation of receptor-mediated transcriptional activity by luciferase reporter gene assay; type: cell-based
Outline: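 Screened by ChemPartner as a cell-based transient co-transfection reporter assay in HEK293 cells, using a Gal4DBD-human NR LBD construct with UAS-Luc. Run in agonist mode, read as % activation at a single concentration. Commercial reference compounds were profiled in the same assay for validation.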

Rattus norvegicus = assay: Clearance in rat at 2 mg/kg, iv relative to hepatic blood flow; type: ADME, organism-based, Liver; conditions: in vivo
Outline: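 Rats given 2.0 mg/kg iv in SPEW vehicle. Clearance is expressed as % of hepatic blood flow (%Qh).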

[2H]C([2H])([2H])N(C(=O)c1c(F)cccc1Cl)c1ccc(-c2cc(C(N)=O)ccc2Cl)cc1OCC(F)(F)F
hepatic extraction ratio [1]: 0.51
EC50 [2]: 1.93 µM
hepatic extraction ratio [3]: 0.65
EC50 [4]: 8.36 µM
Cmax [5]: 2740 ng/mL
AUC(0-inf) [6]: 1540 ng·h/mL
half-life [7]: 9.6 h
inhibition (INH) [8]: < 50%
AUC(0-inf) [9]: 3130 ng·h/mL
Cmax [10]: 1210 ng/mL
bioavailability [11]: 41%
Activity [12]: < 50%
CLH (Rattus norvegicus): 40%
